Measured values taken from ChEMBL document CHEMBL1138302, “Diaryl dihydropyrazole-3-carboxamides with significant in vivo antiobesity activity related to CB1 receptor antagonism: synthesis, biological evaluation, and molecular modeling in the homology model” (J Med Chem, 2007).

Tests used:
Rattus norvegicus = experiment: Inhibition of sucrose intake in Zucker fa/fa rat at 10 mg/kg, po after 4 hrs; type: functional; settings: 10 mg/kg
In short: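 Female Zucker fa/fa rats (10-12 weeks, 300-350 g) trained six consecutive days on 5% sucrose with food and water withdrawn; day 7 randomized (n=6), dosed orally 10 mg/kg in 0.5% carboxymethylcellulose (2 mL/kg), exposed to sucrose 1 h later for 4 h. Consumption measured; % inhibition vs vehicle control; one-way ANOVA with Dunnett's test.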

[1] = Tmax in fasted Zucker fa/fa rat at 30 mg/kg, po; type: ADME, organism-based; set-up: dose 30 mg/kg, route oral; settings: in vivo
In short: (§1)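 Overnight-fasted female obese Zucker fa/fa rats (n=6), single 30 mg/kg oral dose as suspension in 0.5% carboxymethylcellulose sodium in water. Retro-orbital serial bleeds at 10, 20, 40 min and 1, 2, 4, 6, 8, 24, 48 h; plasma extracted liquid-liquid and quantified by LC-MS against spiked-matrix calibration with internal standard. Noncompartmental parameters computed.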

[2] = Cmax in fasted Zucker fa/fa rat at 30 mg/kg, po; type: ADME, organism-based; set-up: dose 30 mg/kg, route oral; settings: in vivo; in short: as §1
[3] = Half life in fasted Zucker fa/fa rat at 30 mg/kg, po; type: ADME, organism-based; set-up: dose 30 mg/kg, route oral; settings: in vivo; in short: as §1
[4] = AUC (0 to infinity) in fasted Zucker fa/fa rat at 30 mg/kg, po; type: ADME, organism-based; set-up: time infinity, dose 30 mg/kg, route oral; settings: plasma; in short: as §1
[5] = Drug concentration in fasted Zucker fa/fa rat brain at 30 mg/kg, po after 3 hrs; type: ADME, organism-based; set-up: dose 30 mg/kg, route oral; settings: read-out: Drug uptake
In short: (§2)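 Female obese Zucker fa/fa rats (n=6), fasted, single oral 30 mg/kg in 0.5% carboxymethylcellulose; blood, brain and white adipose tissue taken at 3 h. Tissues saline-washed and homogenized in Tris buffer pH 7.4; plasma and homogenates liquid-liquid extracted and assayed by LC-MS (cyano column, ammonium acetate/TFA–acetonitrile 30:70). Values mean ± SEM.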

[6] = Drug concentration in fasted Zucker fa/fa rat white adipose tissue at 30 mg/kg, po after 3 hrs; type: ADME, organism-based; set-up: dose 30 mg/kg, route oral; settings: read-out: Drug uptake; in short: as §2
[7] = Drug concentration in fasted Zucker fa/fa rat plasma at 30 mg/kg, po after 3 hrs; type: ADME, organism-based; set-up: dose 30 mg/kg, route oral; in short: as §2
Cannabinoid receptor 1 = Cannabinoid receptor 1 (Homo sapiens, UniProt P21554); experiment: biochemical; type: cell-based, HEK293
Cannabinoid receptor 1, sequence (P21554 whole entry): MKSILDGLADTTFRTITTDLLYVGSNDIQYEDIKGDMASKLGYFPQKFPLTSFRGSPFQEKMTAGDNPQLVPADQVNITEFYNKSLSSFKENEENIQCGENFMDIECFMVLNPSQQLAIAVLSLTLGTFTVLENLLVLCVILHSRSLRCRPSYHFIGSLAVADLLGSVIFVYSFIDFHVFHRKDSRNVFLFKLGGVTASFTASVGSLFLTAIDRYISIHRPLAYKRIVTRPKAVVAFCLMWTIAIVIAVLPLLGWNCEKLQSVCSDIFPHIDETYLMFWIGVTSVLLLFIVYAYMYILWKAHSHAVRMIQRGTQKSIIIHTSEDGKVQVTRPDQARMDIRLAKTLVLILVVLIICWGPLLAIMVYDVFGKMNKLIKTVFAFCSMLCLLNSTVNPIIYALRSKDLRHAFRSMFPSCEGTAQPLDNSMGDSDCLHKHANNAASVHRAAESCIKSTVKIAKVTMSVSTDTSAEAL

Cannabinoid receptor 2 = Cannabinoid receptor 2 (Homo sapiens, UniProt P34972); experiment: Displacement of [3H]WIN-552122 from human recombinant CB2 receptor expressed in CHOK1 cells; type: cell-based, CHO-K1
Cannabinoid receptor 2, sequence (P34972 whole entry): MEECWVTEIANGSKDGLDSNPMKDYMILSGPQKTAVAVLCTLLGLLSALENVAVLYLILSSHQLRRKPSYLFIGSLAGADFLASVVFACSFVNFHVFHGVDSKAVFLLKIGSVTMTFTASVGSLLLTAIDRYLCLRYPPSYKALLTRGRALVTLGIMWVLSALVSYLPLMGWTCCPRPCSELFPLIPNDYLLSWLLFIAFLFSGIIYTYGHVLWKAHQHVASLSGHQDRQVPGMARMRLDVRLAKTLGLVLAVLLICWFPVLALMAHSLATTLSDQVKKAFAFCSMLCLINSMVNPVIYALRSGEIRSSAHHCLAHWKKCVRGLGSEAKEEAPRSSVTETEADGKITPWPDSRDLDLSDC

Mus musculus [8] = experiment: Effect on locomotor activity in Swiss albino mouse tetrad model assessed as number of squares crossed in 5 mins at 1 mg/kg po after 35 mins in presence of 1 mg/kg cannabinoid agonist WIN-55212-2 relative to control; type: functional
In short: (§3)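 Female Swiss albino mice (10-12 weeks, 25-30 g), n=6, dosed orally in 0.5% carboxymethylcellulose (10 mL/kg); 1 h later WIN-55212-2 1 mg/kg iv in 0.01% Tween 80/5% DMSO saline. From 30 min on: rectal temperature before and after treatment; hot plate 55 °C, %MPE, 30 s cutoff; ring-test immobility over 5 min; open-field squares crossed in 5 min at 35 min. Compared with WIN-treated controls.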

Mus musculus [9] = experiment: Effect on locomotor activity in Swiss albino mouse tetrad model assessed as number of squares crossed in 5 mins at 3 mg/kg po after 35 mins in presence of 1 mg/kg cannabinoid agonist WIN-55212-2 relative to control; type: functional; in short: as §3
Mus musculus [10] = experiment: Effect on locomotor activity in Swiss albino mouse tetrad model assessed as number of squares crossed in 5 mins at 10 mg/kg po after 35 mins in presence of 1 mg/kg cannabinoid agonist WIN-55212-2 relative to control; type: functional; in short: as §3
Mus musculus [11] = experiment: Effect on locomotor activity in Swiss albino mouse tetrad model assessed as number of squares crossed in 5 mins at 30 mg/kg po after 35 mins in presence of 1 mg/kg cannabinoid agonist WIN-55212-2 relative to control; type: functional; in short: as §3
Mus musculus [12] = experiment: Effect on catalepsy in Swiss albino mouse tetrad model assessed as immobility for 5 mins at 30 mg/kg po after 30 mins by ring test in presence of 1 mg/kg cannabinoid agonist WIN-55212-2 relative to control; type: functional; in short: as §3
Mus musculus [13] = experiment: Analgesic activity in Swiss albino mouse tetrad model at 1 mg/kg po by hot plate test in presence of 1 mg/kg cannabinoid agonist WIN-55212-2 relative to control; type: functional; in short: as §3
Mus musculus [14] = experiment: Effect on change in body temperature in Swiss albino mouse tetrad model at 1 mg/kg po in presence of 1 mg/kg cannabinoid agonist WIN-55212-2 relative to control; type: functional; in short: as §3
Mus musculus [15] = experiment: Effect on change in body temperature in Swiss albino mouse tetrad model at 3 mg/kg po in presence of 1 mg/kg cannabinoid agonist WIN-55212-2 relative to control; type: functional; in short: as §3
Mus musculus [16] = experiment: Effect on change in body temperature in Swiss albino mouse tetrad model at 10 mg/kg po in presence of 1 mg/kg cannabinoid agonist WIN-55212-2 relative to control; type: functional; in short: as §3
Mus musculus [17] = experiment: Effect on change in body temperature in Swiss albino mouse tetrad model at 30 mg/kg po in presence of 1 mg/kg cannabinoid agonist WIN-55212-2 relative to control; type: functional; in short: as §3
Mus musculus [18] = experiment: Effect on catalepsy in Swiss albino mouse tetrad model assessed as immobility for 5 mins at 1 mg/kg po after 30 mins by ring test in presence of 1 mg/kg cannabinoid agonist WIN-55212-2 relative to control; type: functional; in short: as §3
Mus musculus [19] = experiment: Effect on catalepsy in Swiss albino mouse tetrad model assessed as immobility for 5 mins at 3 mg/kg po after 30 mins by ring test in presence of 1 mg/kg cannabinoid agonist WIN-55212-2 relative to control; type: functional; in short: as §3
Mus musculus [20] = experiment: Effect on catalepsy in Swiss albino mouse tetrad model assessed as immobility for 5 mins at 10 mg/kg po after 30 mins by ring test in presence of 1 mg/kg cannabinoid agonist WIN-55212-2 relative to control; type: functional; in short: as §3
Mus musculus [21] = experiment: Analgesic activity in Swiss albino mouse tetrad model at 3 mg/kg po by hot plate test in presence of 1 mg/kg cannabinoid agonist WIN-55212-2 relative to control; type: functional; in short: as §3
Mus musculus [22] = experiment: Analgesic activity in Swiss albino mouse tetrad model at 10 mg/kg po by hot plate test in presence of 1 mg/kg cannabinoid agonist WIN-55212-2 relative to control; type: functional; in short: as §3
Mus musculus [23] = experiment: Analgesic activity in Swiss albino mouse tetrad model at 30 mg/kg po by hot plate test in presence of 1 mg/kg cannabinoid agonist WIN-55212-2 relative to control; type: functional; in short: as §3

O=C(NN1CCOCC1)C1=NN(c2ccc(Cl)cc2Cl)C(c2ccc(Cl)cc2)C1.O=S(=O)(O)O (single isomer, unassigned; 30)
Inhibition (Rattus norvegicus): 58.6%
Tmax [1]: 3.7 h
Cmax [2]: 510 ng/mL
half-life [3]: 17.6 h
AUC(0-inf) [4]: 10000 ng·h/mL
concentration at 3 h [5]: 4860 ng/g
concentration at 3 h [6]: 6310 ng/g
concentration at 3 h [7]: 1400 ng/mL
Ki (Cannabinoid receptor 1): 0.15 µM
Ki (Cannabinoid receptor 2): 24.5 µM
Activity (Mus musculus [8]): 0.4
Activity (Mus musculus [9]): 3
Activity (Mus musculus [10]): 13.25
Activity (Mus musculus [11]): 25
Activity (Mus musculus [12]): 18.23%
MPE (Mus musculus [13]): 24%
Activity (Mus musculus [14]): -4.24 °C
Activity (Mus musculus [15]): -2.1 °C
Activity (Mus musculus [16]): -0.15 °C
Activity (Mus musculus [17]): 0.15 °C
Activity (Mus musculus [18]): 85.2%
Activity (Mus musculus [19]): 33.75%
Activity (Mus musculus [20]): 14.2%
MPE (Mus musculus [21]): 12%
MPE (Mus musculus [22]): -0.15%
MPE (Mus musculus [23]): 11.5%
